Calls of active or inactive are those of the source. The rule behind the calls is not given here.
What was measured:
[1] = In-vivo inhibition of 11beta-HSD1 activity in C57BL/6 mouse epididymal fat assessed as reduction in cortisone to-cortisol conversion at 10 mg/kg, po measured after 2 hrs by ELISA; format: functional; conditions: C57BL/6, Epididymal fat pad
How it was run: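 Male C57BL/6 mice dosed orally once at 3, 10 or 30 mg/kg in sterile water containing 0.5% methylcellulose and 1% Tween80, then sacrificed at 2 or 6 h. Liver and epididymal fat pads incubated ex vivo in culture medium containing cortisone. Cortisol formed was measured by ELISA and reported as % inhibition versus vehicle.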

[2] = Metabolic stability in mouse liver microsomes assessed as compound remaining after 30 mins; format: ADME, Microsome; conditions: read-out: Stabilty
[3] = In-vivo inhibition of 11beta-HSD1 activity in C57BL/6 mouse liver assessed as reduction in cortisone to-cortisol conversion at 10 mg/kg, po measured after 2 hrs by ELISA; format: functional; conditions: C57BL/6, Liver
Cytochrome P450 2C9 = Cytochrome P450 2C9 (Homo sapiens, UniProt P11712); experiment: Inhibition of CYP2C9 in pooled human liver microsomes using diclofenac as substrate in presence of NADPH incubated for 10 mins by LC-MS/MS analysis
Cytochrome P450 1A2 = biological target: T1, Cytochrome P450 1A2 (Homo sapiens, UniProt P05177); experiment: Inhibition of CYP1A2 in pooled human liver microsomes using phenacetin as substrate in presence of NADPH incubated for 10 mins by LC-MS/MS analysis
T1 sequence (P05177 whole entry): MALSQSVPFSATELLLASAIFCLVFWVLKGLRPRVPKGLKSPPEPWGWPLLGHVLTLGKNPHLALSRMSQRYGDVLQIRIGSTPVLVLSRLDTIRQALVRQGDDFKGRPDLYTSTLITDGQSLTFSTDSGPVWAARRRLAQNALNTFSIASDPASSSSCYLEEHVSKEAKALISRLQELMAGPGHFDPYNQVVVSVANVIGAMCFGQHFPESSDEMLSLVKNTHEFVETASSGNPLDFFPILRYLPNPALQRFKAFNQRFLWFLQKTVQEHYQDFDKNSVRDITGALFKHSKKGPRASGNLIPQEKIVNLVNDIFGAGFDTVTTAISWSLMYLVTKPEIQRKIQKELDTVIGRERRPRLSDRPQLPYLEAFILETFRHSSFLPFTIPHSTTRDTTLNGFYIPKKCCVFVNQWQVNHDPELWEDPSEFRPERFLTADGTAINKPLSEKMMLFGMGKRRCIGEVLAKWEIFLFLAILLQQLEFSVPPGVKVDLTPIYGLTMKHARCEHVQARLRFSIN

Cytochrome P450 2C19 = Cytochrome P450 2C19 (Homo sapiens, UniProt P33261); experiment: Inhibition of CYP2C19 in pooled human liver microsomes using mephenytoin as substrate in presence of NADPH incubated for 10 mins by LC-MS/MS analysis
Cytochrome P450 2D6 = Cytochrome P450 2D6 (Homo sapiens, UniProt P10635); experiment: Inhibition of CYP2D6 in pooled human liver microsomes using dextromethorphan as substrate in presence of NADPH incubated for 10 mins by LC-MS/MS analysis
Cytochrome P450 3A4 = Cytochrome P450 3A4 (Homo sapiens, UniProt P08684); experiment: Inhibition of CYP3A4 in pooled human liver microsomes using midazolam as substrate in presence of NADPH incubated for 10 mins by LC-MS/MS analysis
[4] = Reduction in HbA1c level in C57BL/6-Lep^ob (ob/ob) mouse at 300 mg/kg, po dosed once daily for 25 days relative to control; format: functional; set-up: scale not given: the % may be the effect or the level left; conditions: time 25 day
How it was run: (§1)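 Eight-week-old male ob/ob mice were dosed orally once daily for 25 days with vehicle (sterile water, 0.5% methylcellulose, 1% Tween80), test compound 20 mg/kg, metformin 300 mg/kg, or the combination. Baseline postprandial glucose and HbA1c were checked from tail-vein blood. Changes in HbA1c and non-fasting blood glucose were expressed relative to the vehicle group.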

Mus musculus [5] = experiment: Improvement in lipid profile in C57BL/6-Lep^ob (ob/ob) mouse assessed as total cholesterol level at 300 mg/kg, po dosed once daily for 25 days (reference value: 286.6 +/- 6.3 mg/dl); format: functional; conditions: time 25 day
Mus musculus [6] = experiment: Improvement in lipid profile in C57BL/6-Lep^ob (ob/ob) mouse assessed as LDL cholesterol level at 300 mg/kg, po dosed once daily for 25 days (reference value: 30.3 +/- 0.8 mg/dl); format: functional; conditions: time 25 day
Mus musculus [7] = experiment: Improvement in lipid profile in C57BL/6-Lep^ob (ob/ob) mouse assessed as triglyceride level at 300 mg/kg, po dosed once daily for 25 days (reference value: 90.9 +/- 5.5 mg/dl); format: functional; conditions: time 25 day
Mus musculus [8] = experiment: Reduction in nonfasting blood glucose level in C57BL/6-Lep^ob (ob/ob) mouse at 300 mg/kg, po dosed once daily for 25 days relative to control; format: functional, organism-based; conditions: time 25.0 day; how it was run: as §1
[9] = Reduction in fasting plasma glucose in patient with type 2 diabetes exhibiting inadequate glycemic control with metformin alone dosed for 12 weeks during phase 2 trial; format: functional, Homo sapiens
[10] = Reduction in HbA1c in patient with type 2 diabetes exhibiting inadequate glycemic control with metformin alone dosed for 12 weeks during phase 2 trial; format: functional, Homo sapiens; set-up: scale not given: the % may be the effect or the level left
[11] = Reduction in HOMA-IR in patient with type 2 diabetes exhibiting inadequate glycemic control with metformin alone dosed for 12 weeks during phase 2 trial; format: functional, Homo sapiens; set-up: scale not given: the % may be the effect or the level left
[12] = biological target: T2, Nuclear receptor subfamily 1 group I member 2 (Homo sapiens, UniProt O75469); experiment: Activation of PXR (unknown origin) at 10 uM relative to rifampicin; format: ADME
T2 sequence (O75469 whole entry): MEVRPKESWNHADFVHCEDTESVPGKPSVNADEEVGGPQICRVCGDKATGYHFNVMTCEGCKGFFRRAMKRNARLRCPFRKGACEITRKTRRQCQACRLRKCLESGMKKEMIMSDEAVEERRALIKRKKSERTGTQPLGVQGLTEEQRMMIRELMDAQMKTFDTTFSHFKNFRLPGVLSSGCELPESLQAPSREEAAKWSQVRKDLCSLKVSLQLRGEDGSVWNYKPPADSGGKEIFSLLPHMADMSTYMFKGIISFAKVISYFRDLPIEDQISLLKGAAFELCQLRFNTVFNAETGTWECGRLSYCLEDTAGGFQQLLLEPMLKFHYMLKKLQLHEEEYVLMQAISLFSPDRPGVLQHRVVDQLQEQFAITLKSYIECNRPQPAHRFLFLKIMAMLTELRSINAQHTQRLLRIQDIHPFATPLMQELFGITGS

[13] = biological target: 11-beta-hydroxysteroid dehydrogenase 1 (Homo sapiens, UniProt P28845); experiment: Inhibition of human 11beta-HSD1 expressed in HEK293 cells using cortisone by ELISA
11-beta-hydroxysteroid dehydrogenase 1, sequence (P28845 whole entry): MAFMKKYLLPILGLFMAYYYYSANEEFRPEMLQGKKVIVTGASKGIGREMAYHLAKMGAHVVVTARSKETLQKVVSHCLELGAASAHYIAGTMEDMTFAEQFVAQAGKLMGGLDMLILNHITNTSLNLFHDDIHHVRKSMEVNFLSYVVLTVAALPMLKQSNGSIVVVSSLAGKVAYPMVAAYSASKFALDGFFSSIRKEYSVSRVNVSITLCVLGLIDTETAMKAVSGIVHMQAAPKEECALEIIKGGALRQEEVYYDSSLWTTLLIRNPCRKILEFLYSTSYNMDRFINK

Cytochrome P450 3A4, sequence (P08684 whole entry): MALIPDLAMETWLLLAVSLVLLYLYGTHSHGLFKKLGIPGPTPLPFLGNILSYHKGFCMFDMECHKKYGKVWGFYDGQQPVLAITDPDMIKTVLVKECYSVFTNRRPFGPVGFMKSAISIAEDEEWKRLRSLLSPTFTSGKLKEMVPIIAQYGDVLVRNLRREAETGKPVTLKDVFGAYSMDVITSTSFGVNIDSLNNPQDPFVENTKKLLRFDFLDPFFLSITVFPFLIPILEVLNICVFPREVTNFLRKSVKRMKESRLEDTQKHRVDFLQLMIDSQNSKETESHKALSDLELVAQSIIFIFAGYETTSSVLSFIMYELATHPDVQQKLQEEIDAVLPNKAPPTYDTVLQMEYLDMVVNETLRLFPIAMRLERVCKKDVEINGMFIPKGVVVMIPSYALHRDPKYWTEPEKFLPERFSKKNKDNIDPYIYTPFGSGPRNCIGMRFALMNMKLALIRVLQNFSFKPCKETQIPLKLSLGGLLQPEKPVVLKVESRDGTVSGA
Cytochrome P450 2C19, sequence (P33261 whole entry): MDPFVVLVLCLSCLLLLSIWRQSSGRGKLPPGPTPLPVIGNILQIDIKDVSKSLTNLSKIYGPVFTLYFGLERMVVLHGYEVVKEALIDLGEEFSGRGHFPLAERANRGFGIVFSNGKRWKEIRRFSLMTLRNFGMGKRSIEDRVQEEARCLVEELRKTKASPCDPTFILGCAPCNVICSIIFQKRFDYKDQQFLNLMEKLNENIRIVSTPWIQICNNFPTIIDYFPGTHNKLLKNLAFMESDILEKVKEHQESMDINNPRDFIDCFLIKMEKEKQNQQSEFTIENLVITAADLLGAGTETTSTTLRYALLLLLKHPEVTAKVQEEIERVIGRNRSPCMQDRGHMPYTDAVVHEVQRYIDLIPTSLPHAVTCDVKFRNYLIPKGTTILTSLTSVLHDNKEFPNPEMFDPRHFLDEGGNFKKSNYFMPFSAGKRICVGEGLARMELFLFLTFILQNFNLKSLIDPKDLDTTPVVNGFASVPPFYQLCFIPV
Cytochrome P450 2D6, sequence (P10635 whole entry): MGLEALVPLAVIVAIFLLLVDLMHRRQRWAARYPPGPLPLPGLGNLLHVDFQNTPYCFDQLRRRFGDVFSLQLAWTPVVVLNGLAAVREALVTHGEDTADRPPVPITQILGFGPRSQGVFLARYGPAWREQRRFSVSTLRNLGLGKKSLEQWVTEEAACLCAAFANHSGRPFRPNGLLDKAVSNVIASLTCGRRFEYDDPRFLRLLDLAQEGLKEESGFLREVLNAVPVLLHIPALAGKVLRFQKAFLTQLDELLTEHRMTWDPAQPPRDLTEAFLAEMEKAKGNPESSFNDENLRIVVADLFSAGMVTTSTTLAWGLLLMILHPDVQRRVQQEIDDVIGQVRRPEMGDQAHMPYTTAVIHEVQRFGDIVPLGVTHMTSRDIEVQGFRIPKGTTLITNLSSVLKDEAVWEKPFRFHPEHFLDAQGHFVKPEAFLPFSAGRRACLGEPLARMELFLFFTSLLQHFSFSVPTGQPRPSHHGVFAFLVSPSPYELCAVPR
Cytochrome P450 2C9, sequence (P11712 whole entry): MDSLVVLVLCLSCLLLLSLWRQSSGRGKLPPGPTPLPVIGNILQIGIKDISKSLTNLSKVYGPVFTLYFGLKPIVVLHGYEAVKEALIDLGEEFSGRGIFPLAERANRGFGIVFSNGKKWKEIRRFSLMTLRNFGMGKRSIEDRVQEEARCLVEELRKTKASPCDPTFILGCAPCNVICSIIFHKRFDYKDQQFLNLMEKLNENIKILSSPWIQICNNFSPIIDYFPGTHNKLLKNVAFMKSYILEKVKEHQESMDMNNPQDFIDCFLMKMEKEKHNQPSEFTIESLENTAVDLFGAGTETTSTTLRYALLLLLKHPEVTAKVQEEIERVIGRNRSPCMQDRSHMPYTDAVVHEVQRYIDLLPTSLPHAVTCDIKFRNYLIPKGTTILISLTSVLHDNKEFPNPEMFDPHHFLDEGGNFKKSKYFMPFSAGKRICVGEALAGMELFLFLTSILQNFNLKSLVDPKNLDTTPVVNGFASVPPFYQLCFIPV

Structure (SMILES)	inhibition in vivo at 10 mg/kg [1] [%]	remaining at 0.5 h [2] [%]	inhibition in vivo at 10 mg/kg [3] [%]	other results
C[C@@H]1CN(c2ccc(C(C)(C)O)cc2F)CCN1c1nccc(C(=O)NC2C3CC4CC2CC(O)(C4)C3)n1 (stereo partly specified)	74	98	43	–
C[C@@H]1CN(c2ccc(S(C)(=O)=O)cc2)CCN1c1nccc(C(=O)NC2C3CC4CC2CC(O)(C4)C3)n1 (stereo partly specified)	81	92	48	IC50 (Cytochrome P450 2C9): > 10 µM; IC50 (Cytochrome P450 1A2): > 10 µM; IC50 (Cytochrome P450 2C19): > 10 µM; IC50 (Cytochrome P450 2D6): > 10 µM; IC50 (Cytochrome P450 3A4): > 10 µM
CN(C)C(=N)NC(=N)N [METFORMIN]	–	–	–	Activity [4]: 0.7%; Activity (Mus musculus [5]): 252.6 mg/dL; Activity (Mus musculus [6]): 23.9 mg/dL; Activity (Mus musculus [7]): 99.9 mg/dL; Activity (Mus musculus [8]): inactive
CNS(=O)(=O)c1ccc(N2CCN(c3cccc(C(=O)NC4C5CC6CC4CC(O)(C6)C5)n3)[C@H](C)C2)cc1 (stereo partly specified)	33	83	12	–
CNC(=O)c1ccc(N2CCN(c3cccc(C(=O)NC4C5CC6CC4CC(O)(C6)C5)n3)[C@H](C)C2)cn1 (stereo partly specified)	85	66	52	IC50 (Cytochrome P450 2C9): > 10 µM; IC50 (Cytochrome P450 1A2): > 10 µM; IC50 (Cytochrome P450 2C19): 0.7 µM; IC50 (Cytochrome P450 2D6): > 10 µM; IC50 (Cytochrome P450 3A4): > 10 µM
CNC(=O)c1ccc(N2CCN(c3cccc(C(=O)NC4C5CC6CC4CC(O)(C6)C5)n3)[C@H](C)C2)cc1 (stereo partly specified)	34	61	0	–
C[C@@H]1CN(c2ccc(C(C)(C)O)nc2)CCN1c1cccc(C(=O)NC2C3CC4CC2CC(O)(C4)C3)n1 (stereo partly specified)	87	76	63	–
C[C@@H]1CN(c2ccc(C#N)cc2)CCN1c1nccc(C(=O)NC2C3CC4CC2CC(O)(C4)C3)n1 (stereo partly specified)	12	86	6	–
Cc1cc(S(C)(=O)=O)ccc1N1CCN(c2nccc(C(=O)NC3C4CC5CC3CC(O)(C5)C4)n2)[C@H](C)C1 (stereo partly specified)	77	90	64	–
CCS(=O)(=O)c1ccc(N2CCN(c3nccc(C(=O)NC4C5CC6CC4CC(O)(C6)C5)n3)[C@H](C)C2)c(F)c1 (stereo partly specified)	82	91	79	–
O=C(NC1CCCCC1)[C@H]1CCCN(S(=O)(=O)c2cccc(Cl)c2)C1	–	–	–	Activity [9]: 24 mg/dL; Activity [10]: 0.6%; Activity [11]: 24%
C[C@@H]1CN(c2ccc(S(C)(=O)=O)cc2Cl)CCN1c1nccc(C(=O)NC2C3CC4CC2CC(O)(C4)C3)n1 (stereo partly specified)	82	96	77	–
C[C@@H]1CN(c2ccc(S(N)(=O)=O)cc2)CCN1c1cccc(C(=O)NC2C3CC4CC2CC(O)(C4)C3)n1 (stereo partly specified)	11	65	0	–
C[C@@H]1CN(c2ccc(C(=O)O)cc2)CCN1c1cccc(C(=O)NC2C3CC4CC2CC(O)(C4)C3)n1 (stereo partly specified)	–	71	–	–
C[C@@H]1CN(c2ccc(Cl)cc2)CCN1c1nccc(C(=O)NC2C3CC4CC2CC(O)(C4)C3)n1 (stereo partly specified)	–	78	–	–
C[C@@H]1CN(c2ccc(C(N)=O)nc2)CCN1c1cccc(C(=O)NC2C3CC4CC2CC(O)(C4)C3)n1 (stereo partly specified)	–	23	–	–
C[C@@H]1CN(c2ccc(F)cc2)CCN1c1nccc(C(=O)NC2C3CC4CC2CC(O)(C4)C3)n1 (stereo partly specified)	–	82	–	–
C[C@@H]1CN(c2ccc(S(C)(=O)=O)cc2)CCN1c1cccc(C(=O)NC2C3CC4CC2CC(O)(C4)C3)n1 (stereo partly specified)	86	97	70	IC50 (Cytochrome P450 2C9): > 10 µM; IC50 (Cytochrome P450 1A2): > 10 µM; Activity [12]: 32.7%; IC50 (Cytochrome P450 2C19): 3.7 µM; IC50 (Cytochrome P450 2D6): > 10 µM; IC50 [13]: 0.0031 µM; IC50 (Cytochrome P450 3A4): 0.97 µM
C[C@@H]1CN(c2ccc(C(C)(C)O)cc2)CCN1c1nccc(C(=O)NC2C3CC4CC2CC(O)(C4)C3)n1 (stereo partly specified)	46	99	32	–
C[C@@H]1CN(c2cc(F)c(S(C)(=O)=O)cc2F)CCN1c1nccc(C(=O)NC2C3CC4CC2CC(O)(C4)C3)n1 (stereo partly specified)	85	92	80	–
C[C@@H]1CN(c2ccc(C(F)(F)F)cc2)CCN1c1nccc(C(=O)NC2C3CC4CC2CC(O)(C4)C3)n1 (stereo partly specified)	–	90	–	–
C[C@@H]1CN(c2ccc(C(N)=O)cc2)CCN1c1cccc(C(=O)NC2C3CC4CC2CC(O)(C4)C3)n1 (stereo partly specified)	26	57	0	–
C[C@@H]1CN(c2c(F)cc(S(C)(=O)=O)cc2F)CCN1c1nccc(C(=O)NC2C3CC4CC2CC(O)(C4)C3)n1 (stereo partly specified)	–	95	–	–

Source: ChEMBL document CHEMBL4680093 (J Med Chem, 2016)
